Legend:
[1] = molecular target: NOD1 (Homo sapiens, UniProt Q9Y239); test: HEK-Blue NOD1 SEAP reporter assay; type: cell-based; conditions: GM, M 20 μM; 18 h
How it was run: (§1)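 HEK-Blue hNod1 or hNod2 cells were seeded at 50,000 cells/well in DMEM/10% FBS without selection antibiotics and stimulated at once for 18 h (n = 3). Supernatant was mixed 1:4 with Quanti-Blue and incubated 6 h at 37 °C, and absorbance was read at 620 nm. Values were blanked against water-treated wells, and the respective parental Null cell readouts were subtracted.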

[2] = test system: NOD2; test: HEK-Blue NOD2 SEAP reporter assay; type: cell-based, human; conditions: MDP, M-AE 200 nM; GM, M 20 μM; 18 h
How it was run: as §1

[3] = test system: RAW264.7 cells; test: Cytokine expression in RAW264.7 macrophages; type: cell-based, mouse; conditions: GM 1-4 mM, M 4 mM, 24 h
How it was run: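 RAW264.7 cells were kept in high-glucose IMDM with HEPES, 5% heat-inactivated FBS and penicillin/streptomycin at 37 °C, 5% CO2. They were exposed to test compounds for 24 h (n = 4). Total RNA was extracted with a column kit, and TNF-α and IL-6 transcripts were quantified by RT-qPCR using the 2-ΔΔCt method, normalised to β-act.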

[4] = test system: WT bone-marrow-derived macrophages (BMDMs); test: Cytokine gene expression in WT BMDMs; type: cell-based, mouse; conditions: GM 2-8 mM, M 8 mM
How it was run: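 Marrow was flushed from the femur and tibia of female SPF C57BL/6J mice and red cells were lysed (NH4Cl/KHCO3). Cells at 200,000 cells/mL were differentiated for 6 days in IMDM with 20 ng/mL GM-CSF or 10% L929 supernatant, then switched to serum-free IMDM. Test compounds were added for 24 h (n = 3). Cytokine transcripts were measured by RT-qPCR (2-ΔΔCt, normalised to β-act).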

[5] = Incubation with 10% FBS; type: in vitro ADME, bovine; conditions: 37 C, 16 h, LC-MS
[6] = test system: Tlr4-/- BMDMs; test: Cytokine secretion by Tlr4-/- BMDMs; type: cell-based, mouse; conditions: ELISA, 24 h; GM 4 mM, MDP 0.4 mM, LPS 100 ng/mL, CpG 100 nM
How it was run: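 Murine BMDMs were differentiated 6 days in complete medium with 20 ng/mL GM-CSF or 10% L929 supernatant, then switched to serum-free IMDM and stimulated 24 h. Mouse TNF-α and IL-6 in culture supernatants were quantified by sandwich ELISA. Samples were prediluted in 1% BSA in PBS, pH 7.4, where needed.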

[7] = test system: RAW-Dual cells; test: TNF-α secretion by RAW-Dual WT cells, with or without TLR inhibitors; type: cell-based, mouse; conditions: inhibitor 10 μM, 1 h pre-incubation, then GM 2 mM, 24 h; ELISA
How it was run: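 RAW-Dual cells were seeded at 100,000 cells/well and pre-incubated 1 h with 10 μM TLR2 (CU_CPT22), TLR4 (TAK-242) or TLR7/9 (AT791) inhibitor. They were then stimulated with 2 mM test compound for 24 h. Supernatants were cleared at 16,000 × g and TNF-α was measured by sandwich ELISA.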

Sequence of NOD1 (Q9Y239 whole entry): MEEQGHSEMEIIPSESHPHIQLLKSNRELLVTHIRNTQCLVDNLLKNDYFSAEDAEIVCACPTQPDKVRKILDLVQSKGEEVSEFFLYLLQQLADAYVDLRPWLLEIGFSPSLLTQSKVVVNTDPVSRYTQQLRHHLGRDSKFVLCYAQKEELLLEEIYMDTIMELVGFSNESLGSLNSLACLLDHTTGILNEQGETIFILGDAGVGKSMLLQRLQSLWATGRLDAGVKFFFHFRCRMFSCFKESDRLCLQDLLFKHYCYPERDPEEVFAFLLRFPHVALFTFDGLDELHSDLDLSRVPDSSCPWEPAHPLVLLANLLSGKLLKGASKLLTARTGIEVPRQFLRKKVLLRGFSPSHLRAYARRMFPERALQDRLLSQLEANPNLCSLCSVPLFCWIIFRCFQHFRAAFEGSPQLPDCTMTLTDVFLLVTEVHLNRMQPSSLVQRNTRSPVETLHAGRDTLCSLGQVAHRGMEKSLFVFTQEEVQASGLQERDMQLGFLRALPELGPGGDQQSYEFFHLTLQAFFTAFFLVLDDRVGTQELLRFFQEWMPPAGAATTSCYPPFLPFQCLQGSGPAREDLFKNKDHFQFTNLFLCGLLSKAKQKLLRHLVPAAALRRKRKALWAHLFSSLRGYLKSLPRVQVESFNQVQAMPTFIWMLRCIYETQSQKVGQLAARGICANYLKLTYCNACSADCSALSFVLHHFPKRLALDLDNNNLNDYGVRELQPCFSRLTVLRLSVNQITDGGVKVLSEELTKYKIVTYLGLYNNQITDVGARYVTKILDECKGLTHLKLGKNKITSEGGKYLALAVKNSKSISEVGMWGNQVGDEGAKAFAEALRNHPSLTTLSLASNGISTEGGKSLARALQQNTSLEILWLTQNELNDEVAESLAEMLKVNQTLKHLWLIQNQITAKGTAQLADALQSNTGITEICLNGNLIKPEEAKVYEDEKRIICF

Compound: CC(=O)N[C@H]1C(O)O[C@H](CO)[C@@H](O)[C@@H]1O[C@H](C)C(=O)O (some centres unmarked) [M, N-acetylmuramic acid, reference compound]
- NOD1 activation in HEK-Blue reporter cells (in words) [1]: unable to activate NOD1/2
- NOD2 activation in HEK-Blue reporter cells (in words) [2]: unable to activate NOD1/2
- Immuno-stimulatory activity (TNF-α, IL-6) in RAW264.7 (in words) [3]: less potent
- Immuno-stimulatory activity (TNF-α, IL-6) in BMDMs (in words) [4]: less potent

Compound: CC(=O)N[C@H]1C(O)O[C@H](CO)[C@@H](O)[C@@H]1O[C@H](C)C(=O)N[C@@H](C)C(=O)N[C@H](CCC(=O)O)C(=O)O (some centres unmarked) [M-AE]
- NOD2 activation in HEK-Blue reporter cells (in words) [2]: potent NOD2 activation similar to the model ligand MDP

Compound: M-AEKAA
- Degradation on incubation with 10% FBS [5]: reliably yields the expected degradation products: M and AEKAA

Compound: CC(=O)N[C@H]1C(O)O[C@H](CO)[C@@H](O)[C@@H]1O[C@H](C)C(=O)N[C@@H](C)C(=O)N[C@H](CCC(=O)O)C(N)=O (stereo partly drawn) [MDP, N-acetylmuramyl-L-Ala-D-isoGln, reference compound]
- TNF-α and IL-6 production in Tlr4-/- BMDMs (in words) [6]: still trigger comparable proinflammatory cytokine production

Compound: CCOC(=O)C1=CCCC[C@H]1S(=O)(=O)Nc1ccc(F)cc1Cl [TAK-242]
- Effect of TLR inhibitor on GM-triggered TNF-α production [7]: suppressed GM-triggered TNF-α production

— article PMC12219203 (Nature Communications, 2025)
